Source: ChEMBL document CHEMBL4020833, “A Systematic Exploration of Macrocyclization in Apelin-13: Impact on Binding, Signaling, Stability, and Cardiovascular Effects” (J Med Chem, 2018)
pEC50, pKi: −log10 of the molar value. The source made the active and inactive calls. No cut-off for these calls is given here. Starred links: 1 amine or outer side, 2 acyl side, 3 side chain; linkers in the order of their positions; H or OH if unused. Positions of bridges follow the written chain, without caps; N, C: chain ends. Non-standard residues stand in square brackets, D forms with d. Residues, ends and D or L forms follow the SMILES beside them. X2 = N=C(N)NCCC[C@@H](C(=O)[*:2])N(CC=[*:3])[*:1]; X4 = O=C([C@H](CO)N(CC=[*:3])[*:1])[*:2]; AllylGly = C=CC[C@H](N)C(=O)O; pGlu = O=C1CC[C@@H](C(=O)O)N1; Nle = CCCC[C@H](N)C(=O)O

Columns and labels:
Rattus norvegicus [1] = experiment: Hypotensive activity in Sprague-Dawley rat assessed as reduction in systemic arterial blood pressure at 65 nmol/kg, iv administered over 10 secs; assay type: functional, organism-based
Outline: (§1)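 Male Sprague-Dawley rats (250-350g) anesthetized with intramuscular ketamine/xylazine (87/13 mg/kg), kept on a thermostatic pad. Carotid catheter for arterial pressure; jugular bolus of saline vehicle, then 5 min later peptide (19.6 or 65 nmol/kg; 0.25 ml over 10 s), followed by a saline flush.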

[2] = Half life in rat plasma at 1 mM by UPLC-MS analysis; assay type: ADME, cell-free
Outline: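 Male rat plasma incubated with peptide at 37 °C for 2, 4, 7, 24 h (or 10, 20, 60, 120 min for short-lived peptides); quenched with acetonitrile-ethanol (1:1) plus nicotinamide internal standard, then UPLC-MS. Percent remaining fitted to exponential decay for half-life; means ± SEM of three independent experiments. 1 mM is the stock solution.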

Rattus norvegicus [3] = experiment: Hypotensive activity in Sprague-Dawley rat assessed as reduction in systemic arterial blood pressure at 19.5 or 65 nmol/kg, iv administered over 10 secs; assay type: functional; outline: as §1
Heart [4] = experiment: Inotropic activity in Langendorff isolated-perfused Sprague-Dawley rat heart assessed as drug level causing maximum increase in left ventricular developed pressure efficacy relative to baseline control; assay type: functional
Outline: (§2)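 Sprague-Dawley rat hearts isolated and perfused in Langendorff mode with increasing peptide concentrations from 0.001 to 0.3 nM. Increase in left ventricular developed pressure recorded as the inotropic read-out, expressed as % from baseline; compared with buffer by unpaired parametric t test.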

Apelin receptor [5] = target: T1, Apelin receptor (Homo sapiens, UniProt P35414); experiment: Displacement of [125I]-[Nle75, Tyr77] Pyr1-apelin-13 from YFP-tagged human APJ receptor expressed in HEK293 cell membranes after 1 hr by gamma-counting method
T1 sequence (P35414 whole entry): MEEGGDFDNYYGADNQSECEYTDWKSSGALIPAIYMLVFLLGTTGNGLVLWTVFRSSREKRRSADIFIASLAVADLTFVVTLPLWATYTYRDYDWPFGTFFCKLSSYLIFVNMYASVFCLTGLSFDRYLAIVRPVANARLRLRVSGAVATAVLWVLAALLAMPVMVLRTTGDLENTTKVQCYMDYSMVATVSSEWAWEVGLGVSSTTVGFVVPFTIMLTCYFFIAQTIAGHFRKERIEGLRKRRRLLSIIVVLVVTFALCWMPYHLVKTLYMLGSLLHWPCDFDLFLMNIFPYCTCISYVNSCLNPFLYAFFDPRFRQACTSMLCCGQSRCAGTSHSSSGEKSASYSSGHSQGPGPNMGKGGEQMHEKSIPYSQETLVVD

Apelin receptor [6] = target: T1, Apelin receptor; experiment: Activity at human APJ receptor expressed in HEK293 cells assessed as dissociation of Galphai1 from Gbetagamma subunit after 5 mins by BRET assay; assay type: cell-based
Apelin receptor [7] = target: T1, Apelin receptor; experiment: Activity at GFP10-tagged human APJ receptor expressed in HEK293 cells assessed as induction of RlucII-tagged beta-arrestin-2 recruitment after 30 mins by BRET assay; assay type: cell-based
Apelin receptor [8] = target: T1, Apelin receptor; experiment: Induction of human HA-tagged APJ receptor internalization expressed in HEK293 cells after 30 mins by ELISA; assay type: cell-based
[9] = AUC in Sprague-Dawley rat at 3 mg/kg, iv measured up to 120 mins by LC-MS/MS analysis; assay type: ADME, organism-based; parameters: dose 3 mg/kg, time < 2 hr, route intravenous; settings: in vivo
Outline: (§3)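 Male Sprague-Dawley rats (250-350g) under intramuscular ketamine/xylazine (87/13 mg/kg); compound in 350 µL normal saline given via jugular vein. Carotid blood drawn into EDTA tubes at 1, 5, 10, 15, 30, 60, 120 min (1, 2, 5, 10, 15 min for Pyr-apelin-13), centrifuged for plasma, acetonitrile precipitation with internal standard, LC-MS/MS (ESI+, MRM).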

[10] = Drug level in Sprague-Dawley rat plasma at 3 mg/kg, iv measured at 5 mins by LC-MS/MS; assay type: ADME, organism-based; outline: as §3
Heart [11] = experiment: Inotropic activity in Langendorff isolated-perfused Sprague-Dawley rat heart assessed as increase in left ventricular developed pressure efficacy at 0.003 nM relative to baseline control; assay type: functional; outline: as §2
Heart [12] = experiment: Inotropic activity in Langendorff isolated-perfused Sprague-Dawley rat heart assessed as increase in left ventricular developed pressure efficacy at 0.03 nM relative to baseline control; assay type: functional; settings: in the assay text read “0.003 nM” for “0.03 nM”; outline: as §2

Structure (SMILES) | half-life at 1000 µM [2] | pKi (Apelin receptor [5]) | pEC50 (Apelin receptor [6]) | pEC50 (Apelin receptor [7]) | other results
CCCC[C@@H]1NC(=O)[C@@H]2CCCN2C(=O)[C@@H](NC(=O)[C@@H](CCCCN)NC(=O)[C@H](Cc2cnc[nH]2)NC(=O)[C@H](CO)NC(=O)[C@H](CC(C)C)NC(=O)[C@H](CCCNC(=N)N)NC(=O)[C@@H]2CCCN2C(=O)[C@H](CCCNC(=N)N)NC(=O)[C@@H]2CCC(=O)N2)C/C=C\C[C@@H](C(=O)O)NC(=O)[C@@H]2CCCN2C1=O | – | – | – | – | Activity (Rattus norvegicus [1]): Active
CCCC[C@H](NC(=O)[C@@H]1CCCN1C(=O)CNC(=O)[C@H](CCCCN)NC(=O)[C@@H]1C/C=C\C[C@H](NC(=O)[C@H](CCCNC(=N)N)NC(=O)[C@@H]2CCC(=O)N2)C(=O)N[C@@H](CCCNC(=N)N)C(=O)N[C@@H](CC(C)C)C(=O)N[C@@H](CO)C(=O)N1)C(=O)N1CCC[C@H]1C(=O)N[C@@H](Cc1ccccc1)C(=O)O | 3.9 h | – | – | – | Activity (Rattus norvegicus [3]): <=40 mmHg; Activity (Heart [4]): Active
CCCC[C@@H]1NC(=O)[C@@H]2CCCN2C(=O)[C@@H](NC(=O)[C@H](CCCCN)NC(=O)[C@H](Cc2cnc[nH]2)NC(=O)[C@H](CO)NC(=O)[C@H](CC(C)C)NC(=O)[C@H](CCCNC(=N)N)NC(=O)[C@@H]2CCCN2C(=O)[C@H](CCCNC(=N)N)NC(=O)[C@@H]2CCC(=O)N2)C/C=C\C[C@@H](C(=O)O)NC(=O)[C@@H]2CCCN2C1=O [listing 1 of 2 here] | 8.6 h | – | – | – | pKi (Apelin receptor [5]; hek293): 8.96; pEC50 (Apelin receptor [6]; hek293): 7.72; pEC50 (Apelin receptor [7]; hek293): 6.57; pEC50 (Apelin receptor [8]; hek293): 6.33; AUC at 2 h [9]: 4100 ng·h/mL; concentration at 5 min [10]: 5.6 µM
C=CC[C@H](NC(=O)[C@@H]1CCCN1C(=O)[C@H](CCCC)NC(=O)[C@@H]1CCCN1C(=O)[C@H](CC=C)NC(=O)[C@H](CCCCN)NC(=O)[C@H](Cc1cnc[nH]1)NC(=O)[C@H](CO)NC(=O)[C@H](CC(C)C)NC(=O)[C@H](CCCNC(=N)N)NC(=O)[C@@H]1CCCN1C(=O)[C@H](CCCNC(=N)N)NC(=O)[C@@H]1CCC(=O)N1)C(=O)O ([pGlu]RPRLSHK[AllylGly]P[Nle]P[AllylGly]-OH) | 2.4 h | 8.68 | 8.70 | 6.84 | –
CCCC[C@H](NC(=O)[C@@H]1C/C=C\CN(C(=O)[C@H](CC(C)C)NC(=O)[C@H](CCCNC(=N)N)NC(=O)[C@@H]2CCCN2C(=O)[C@H](CCCNC(=N)N)NC(=O)[C@@H]2CCC(=O)N2)[C@@H](CO)C(=O)N[C@@H](Cc2cnc[nH]2)C(=O)N[C@@H](CCCCN)C(=O)NCC(=O)N1)C(=O)N1CCC[C@H]1C(=O)N[C@@H](Cc1ccccc1)C(=O)O ([pGlu]RPRL[X4]HKG[AllylGly][Nle]PF-OH; staple (Z) 6-10) | > 24 h | 6.73 | – | – | –
CCCC[C@H](NC(=O)[C@@H]1C/C=C\C[C@H](NC(=O)[C@H](CC(C)C)NC(=O)[C@H](CCCNC(=N)N)NC(=O)[C@@H]2CCCN2C(=O)[C@H](CCCNC(=N)N)NC(=O)[C@@H]2CCC(=O)N2)C(=O)N[C@@H](Cc2cnc[nH]2)C(=O)N[C@@H](CCCCN)C(=O)NCC(=O)N1)C(=O)N1CCC[C@H]1C(=O)N[C@@H](Cc1ccccc1)C(=O)O ([pGlu]RPRL[AllylGly]HKG[AllylGly][Nle]PF-OH; staple (Z) 6-10) | 4.1 h | 6.57 | – | – | –
CCCC[C@@H]1NC(=O)[C@@H]2CCCN2C(=O)CNC(=O)[C@@H](NC(=O)[C@H](Cc2cnc[nH]2)NC(=O)[C@H](CO)NC(=O)[C@H](CC(C)C)NC(=O)[C@H](CCCNC(=N)N)NC(=O)[C@@H]2CCCN2C(=O)[C@H](CCCNC(=N)N)NC(=O)[C@@H]2CCC(=O)N2)C/C=C\C[C@@H](C(=O)N[C@@H](Cc2ccccc2)C(=O)O)NC1=O ([pGlu]RPRLSH[AllylGly]GP[Nle][AllylGly]F-OH; staple (Z) 8-12) | 4.6 h | 7.85 | 7.52 | 6.08 | –
CCCC[C@H](NC(=O)[C@@H]1CCCN1C(=O)CNC(=O)[C@@H]1C/C=C\CN(C(=O)[C@@H]2CCCN2C(=O)[C@H](CCCNC(=N)N)NC(=O)[C@@H]2CCC(=O)N2)[C@@H](CCCNC(=N)N)C(=O)N[C@@H](CC(C)C)C(=O)N[C@@H](CO)C(=O)N[C@@H](Cc2cnc[nH]2)C(=O)N1)C(=O)N1CCC[C@H]1C(=O)N[C@@H](Cc1ccccc1)C(=O)O ([pGlu]RP[X2]LSH[AllylGly]GP[Nle]PF-OH; staple (Z) 4-8) | 7.7 h | 8.04 | 7.72 | 6.29 | –
CCCC[C@@H]1NC(=O)[C@@H]2CCCN2C(=O)[C@@H](NC(=O)[C@H](CCCCN)NC(=O)[C@H](Cc2cnc[nH]2)NC(=O)[C@H](CO)NC(=O)[C@H](CC(C)C)NC(=O)[C@H](CCCNC(=N)N)NC(=O)[C@@H]2CCCN2C(=O)[C@H](CCCNC(=N)N)NC(=O)[C@@H]2CCC(=O)N2)CCN(S(=O)(=O)c2ccccc2[N+](=O)[O-])C/C=C\C[C@@H](C(=O)O)NC(=O)[C@@H]2CCCN2C1=O | 6.8 h | 9.82 | 8.89 | 7.24 | Activity (Rattus norvegicus [3]): <=40 mmHg; pEC50 (Apelin receptor [8]): 7.35; AUC at 2 h [9]: 2800 ng·h/mL; concentration at 5 min [10]: 2.5 µM; Activity (Heart [4]): 3 pM
CCCC[C@H](NC(=O)[C@@H]1CCCN1C(=O)CNC(=O)[C@H](CCCCN)NC(=O)[C@H](Cc1cnc[nH]1)NC(=O)[C@H](CO)NC(=O)[C@@H]1C/C=C\C[C@H](N)C(=O)N[C@@H](CCCNC(=N)N)C(=O)N2CCC[C@H]2C(=O)N[C@@H](CCCNC(=N)N)C(=O)N1)C(=O)N1CCC[C@H]1C(=O)N[C@@H](Cc1ccccc1)C(=O)O | 0.8 h | 8.24 | 7.64 | 6.08 | –
CCCC[C@@H]1NC(=O)[C@@H]2CCCN2C(=O)[C@@H](NC(=O)[C@H](CCCCN)NC(=O)[C@H](Cc2cnc[nH]2)NC(=O)[C@H](CO)NC(=O)[C@H](CC(C)C)NC(=O)[C@H](CCCNC(=N)N)NC(=O)[C@@H]2CCCN2C(=O)[C@H](CCCNC(=N)N)NC(=O)[C@@H]2CCC(=O)N2)C/C=C\C[C@@H](C(=O)O)NC(=O)[C@@H]2CCCN2C1=O [listing 2 of 2 here] | – | – | – | – | Efficacy (Heart [11]): 217%; Activity (Heart [4]): 3 pM
CC(C)C[C@H](NC(=O)[C@H](CCCNC(=N)N)NC(=O)[C@@H]1CCCN1C(=O)[C@H](CCCNC(=N)N)NC(=O)[C@@H]1CCC(=O)N1)C(=O)N[C@@H](CO)C(=O)N[C@H]1C/C=C\C[C@@H](C(=O)N2CCC[C@H]2C(=O)N[C@@H](Cc2ccccc2)C(=O)O)NC(=O)[C@@H]2CCCN2C(=O)CNC(=O)[C@H](CCCCN)NC1=O ([pGlu]RPRLS[AllylGly]KGP[AllylGly]PF-OH; staple (Z) 7-11) | 6.6 h | 8.85 | 7.70 | 6.40 | –
CCCC[C@H](NC(=O)[C@@H]1CCCN1C(=O)CNC(=O)[C@H](CCCCN)NC(=O)[C@H](Cc1cnc[nH]1)NC(=O)[C@@H]1C/C=C\C[C@H](NC(=O)[C@@H]2CCC(=O)N2)C(=O)N2CCC[C@H]2C(=O)N[C@@H](CCCNC(=N)N)C(=O)N[C@@H](CC(C)C)C(=O)N1)C(=O)N1CCC[C@H]1C(=O)N[C@@H](Cc1ccccc1)C(=O)O | 0.7 h | 6.29 | – | – | –
CSCC[C@H](NC(=O)[C@@H]1CCCN1C(=O)CNC(=O)[C@H](CCCCN)NC(=O)[C@H](Cc1cnc[nH]1)NC(=O)[C@H](CO)NC(=O)[C@H](CC(C)C)NC(=O)[C@H](CCCNC(=N)N)NC(=O)[C@@H]1CCCN1C(=O)[C@H](CCCNC(=N)N)NC(=O)[C@@H]1CCC(=O)N1)C(=O)N1CCC[C@H]1C(=O)N[C@@H](Cc1ccccc1)C(=O)O | – | – | – | – | AUC at 2 h [9]: 3.33 ng·h/mL; Efficacy (Heart [12]): 81%; Activity (Heart [4]): 30 pM
